pEC50, pIC50: −log10 of the molar value. Calls of active or inactive are those of the source. The calls are words filed in the database; no cut-off is given here.
Assays:
Rattus norvegicus [1] = assay: Antiinflammatory activity in Wistar albino rat assessed as inhibition of turpentine oil-induced granuloma at 20 mg/kg, po qd for 7 days post turpentine oil challenge measured on day 8; type: functional
Summary of the method: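 In ether-anaesthetized male Wistar rats (five per group) a dorsal subcutaneous pouch is formed with 2 mL air, then 0.5 mL turpentine oil is injected. Oral dosing at 20 mg/kg starts 1 h before turpentine and continues 7 days. On day 8 the exudate is drawn by syringe and its volume recorded; % inhibition = (Vcontrol − Vtreated)/Vcontrol × 100.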

THP-1 [2] = assay: Antiinflammatory activity in human THP1 cells assessed as reduction in LPS and IFN-gamma-induced MCP level after 24 hrs; type: functional, cell-based; details: Homo sapiens, THP-1, 24 h; read-out: IC50
Summary of the method: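 THP-1 cells (5 × 10^5 cells/mL, DMEM-F12 with 5% FBS) pretreated 15 min with compound or DMSO vehicle, then stimulated with 0.5 µg/mL LPS plus 150 U/mL IFN-γ. After 24 h, MCP-1 in cell-free medium measured by ELISA. IC50 estimated from concentration–response; randomized block ANOVA.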

THP-1 [3] = assay: Neuroprotective activity against LPS and IFN-gamma-stimulated neurotoxin production in human THP1 cell assessed as inhibition of THP1 cell secretion-induced toxicity to human SH-SY5Y cells after 72 hrs by MTT assay; type: functional, cell-based; details: THP-1, 72 h
Summary of the method: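 THP-1 cells pretreated 15 min with compound, then stimulated with LPS (0.5 µg/mL) plus IFN-γ (150 U/mL) for 24 h. Cell-free supernatant transferred to SH-SY5Y cells plated 24 h earlier (2 × 10^5 cells/mL). After 72 h, SH-SY5Y viability read by MTT (0.5 mg/mL, 1 h, 37 °C, OD570) or by LDH release (OD490, relative to Triton X-100 lysis). IC50 estimated.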

Rattus norvegicus [4] = assay: Antiinflammatory activity in Wistar albino rat assessed as inhibition of formalin-induced paw edema at 20 mg/kg, po administered 1 hr prior to formalin challenge measured after 1 hr relative to control; type: functional
Summary of the method: (§1)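 Male Wistar rats, 180–200 g, groups of five; single oral dose 1 h before 2% formalin (0.1 mL) into subplantar left hind paw under light ether anaesthesia. Paw volume read by water plethysmometer at baseline and 1, 2, 3, 4 h; % inhibition = control (Vt−Vo) minus treated (Vt−Vo), over control, ×100. Means ± SEM; ANOVA with Student–Newman–Keuls.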

Rattus norvegicus [5] = assay: Antiinflammatory activity in Wistar albino rat assessed as inhibition of formalin-induced paw edema at 20 mg/kg, po administered 1 hr prior to formalin challenge measured after 2 hrs relative to control; type: functional; summary of the method: as §1
Rattus norvegicus [6] = assay: Antiinflammatory activity in Wistar albino rat assessed as inhibition of formalin-induced paw edema at 20 mg/kg, po administered 1 hr prior to formalin challenge measured after 3 hrs relative to control; type: functional; summary of the method: as §1
Rattus norvegicus [7] = assay: Antiinflammatory activity in Wistar albino rat assessed as inhibition of formalin-induced paw edema at 20 mg/kg, po administered 1 hr prior to formalin challenge measured after 4 hrs relative to control; type: functional; summary of the method: as §1
Rattus norvegicus [8] = assay: Antiinflammatory activity in Wistar albino rat sub-acute inflammatory model assessed as inhibition of formalin-induced paw edema at 20 mg/kg, po administered 1 hr prior to formalin challenge measured on day 1 relative to control; type: functional
Summary of the method: (§2)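 Male Wistar rats, 180–200 g, five per group, dosed orally 20 mg/kg daily for 7 consecutive days. Formalin (2%, 0.1 mL) injected subplantar into left hind paw under light ether 1 h after dosing, repeated on day 3. Paw volume measured plethysmographically on days 1 and 8; inhibition expressed relative to untreated controls.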

Rattus norvegicus [9] = assay: Antiinflammatory activity in Wistar albino rat sub-acute inflammatory model assessed as inhibition of formalin-induced paw edema at 20 mg/kg, po administered 1 hr prior to formalin challenge measured on day 8 relative to control; type: functional; summary of the method: as §2
Rattus norvegicus [10] = assay: Antiinflammatory activity in po dosed Wistar albino rat assessed as inhibition of formalin-induced paw edema after 3 hrs relative to control; type: functional
Rattus norvegicus [11] = assay: Toxicity in Wistar albino rat assessed as ulcerogenic activity at 300 mg/kg, po qd for 3 days; type: organism-based; set-up: dose 300 mg/kg, route oral; details: in vivo, 72 h
Summary of the method: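 Rats in groups of five, fasted 12 h with water ad libitum; oral dosing in two equal portions at 0 and 12 h for three days, 300 mg/kg per day; control given 1% gum acacia. Killed 6 h after last dose; stomach opened along greater curvature, saline-washed, inspected under 3× lens for hyperemia, hemorrhage, erosion or ulcer.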

THP-1 [12] = assay: Cytotoxicity against human THP1 cells assessed as reduction in cell viability; type: cell-based
Summary of the method: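 THP-1 cells in DMEM-F12 with 5% FBS, 24-well plates, pretreated 15 min with compound or DMSO vehicle, then stimulated with LPS 0.5 µg/mL plus IFN-γ 150 U/mL for 24 h. Death read as supernatant LDH (iodonitrotetrazolium formazan, 490 nm, fraction of Triton X-100 lysate); survival by MTT; MCP-1 by ELISA. Concentration effects by randomized block ANOVA; 8–11 independent experiments.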

[13] = Acute toxicity in Wistar albino rat after 24 hrs; type: organism-based; details: in vivo, read-out: ALD50
Summary of the method: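 Male Wistar albino rats (180–200 g), fasted 24 h, groups of five; compound given orally in graded doses of 0.1–3.0 g/kg. Mortality recorded at each dose after 24 h to estimate approximate acute lethal dose (ALD50).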

[14] = biological target: T1, Prostaglandin G/H synthase 1 (Ovis aries) (UniProt P05979); assay: Inhibition of ovine COX1 at 100 uM
T1 sequence (whole entry): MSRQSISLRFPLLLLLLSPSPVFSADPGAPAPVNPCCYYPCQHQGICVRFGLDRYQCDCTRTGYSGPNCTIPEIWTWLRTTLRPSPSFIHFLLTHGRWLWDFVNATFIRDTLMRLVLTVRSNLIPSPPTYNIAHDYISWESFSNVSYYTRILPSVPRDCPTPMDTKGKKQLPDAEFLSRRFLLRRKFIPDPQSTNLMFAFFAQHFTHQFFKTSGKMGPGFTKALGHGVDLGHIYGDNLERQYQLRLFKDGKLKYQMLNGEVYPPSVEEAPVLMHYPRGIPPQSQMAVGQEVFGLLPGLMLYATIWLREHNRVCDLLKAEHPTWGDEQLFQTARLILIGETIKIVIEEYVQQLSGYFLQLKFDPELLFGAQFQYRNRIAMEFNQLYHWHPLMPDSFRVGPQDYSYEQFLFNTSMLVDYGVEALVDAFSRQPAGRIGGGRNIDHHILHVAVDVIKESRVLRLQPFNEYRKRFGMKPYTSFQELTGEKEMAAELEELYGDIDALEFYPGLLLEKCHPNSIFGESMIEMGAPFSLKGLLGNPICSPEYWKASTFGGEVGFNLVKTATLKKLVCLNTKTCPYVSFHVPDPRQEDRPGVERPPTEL
Summary of the method: (§3)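 Screening kit with ovine COX-1 and human recombinant COX-2, run per manufacturer's protocol; percent inhibition of prostaglandin production measured for each isoform.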

[15] = biological target: T2, Prostaglandin G/H synthase 2 (Homo sapiens) (UniProt P35354); assay: Inhibition of human COX2 at 100 uM; summary of the method: as §3
T2 sequence (whole entry): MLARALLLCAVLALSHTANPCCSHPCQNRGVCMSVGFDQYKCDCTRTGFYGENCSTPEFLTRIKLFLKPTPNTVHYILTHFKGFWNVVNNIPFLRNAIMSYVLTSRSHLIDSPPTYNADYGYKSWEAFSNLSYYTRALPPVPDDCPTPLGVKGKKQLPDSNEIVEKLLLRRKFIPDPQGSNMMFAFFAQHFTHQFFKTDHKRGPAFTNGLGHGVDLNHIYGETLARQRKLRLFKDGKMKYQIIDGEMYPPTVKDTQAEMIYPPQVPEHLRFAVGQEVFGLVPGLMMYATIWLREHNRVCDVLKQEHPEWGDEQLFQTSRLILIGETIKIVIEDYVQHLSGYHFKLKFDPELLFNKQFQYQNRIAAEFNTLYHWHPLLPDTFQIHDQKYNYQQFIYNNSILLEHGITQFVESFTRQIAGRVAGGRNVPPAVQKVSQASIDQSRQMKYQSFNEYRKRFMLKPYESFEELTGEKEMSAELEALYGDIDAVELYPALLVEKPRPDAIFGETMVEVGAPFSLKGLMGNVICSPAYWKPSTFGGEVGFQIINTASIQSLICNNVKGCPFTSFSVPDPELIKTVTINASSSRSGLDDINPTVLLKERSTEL

SH-SY5Y = assay: Neuroprotective activity in human SH-SY5Y cells; type: functional, cell-based
Summary of the method: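 SH-SY5Y cells seeded at 2 × 10^5/mL in DMEM-F12 with 5% FBS; after 24 h medium replaced by supernatant of THP-1 cells stimulated 24 h with LPS + IFN-γ, or by medium containing 250 µM H2O2, with compound added at transfer. Cell death measured by LDH assay 72 h later; five independent experiments; randomized block ANOVA.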

SH-SY5Y (Homo sapiens) = assay: Neuroprotective activity against LPS and IFN-gamma-induced human THP1 cell supernatant-induced death of human SH-SY5Y cells after 72 hrs by MTT assay; details: THP-1

| SMILES | inhibition in vivo at 20 mg/kg (Rattus norvegicus [1]) | pIC50 (THP-1 [2]) | pIC50 (THP-1 [3]) | inhibition in vivo at 20 mg/kg (Rattus norvegicus [4]) | inhibition in vivo at 20 mg/kg (Rattus norvegicus [5]) | inhibition in vivo at 20 mg/kg (Rattus norvegicus [6]) | inhibition in vivo at 20 mg/kg (Rattus norvegicus [7]) | inhibition in vivo at 20 mg/kg (Rattus norvegicus [8]) | inhibition in vivo at 20 mg/kg (Rattus norvegicus [9]) | ED50 (Rattus norvegicus [10]) | Activity (Rattus norvegicus [11]) | pEC50 (THP-1 [12]) | other results |
| --- | --- | --- | --- | --- | --- | --- | --- | --- | --- | --- | --- | --- | --- |
| Cc1ccc(-c2cc(C(F)(F)F)nn2-c2ccc(S(N)(=O)=O)cc2)cc1 [CELECOXIB] | 46% | 4.15 | 5.30 | 38% | 41% | 56% | 47% | 37% | 41% | 15.7 mg/kg | 0% |  |  |
| N#Cc1cnn(-c2ccccc2)c1NC(=O)C(=O)NC1CCCCC1 |  | < 3.30 | 3.60 |  |  |  |  |  |  |  |  | 4.10 |  |
| COc1ccc2c(c1)c(CC(=O)O)c(C)n2C(=O)c1ccc(Cl)cc1 [INDOMETHACIN] |  |  |  |  |  |  |  |  |  |  | 100% |  |  |
| N#Cc1cnn(-c2ccccc2)c1NC(=O)C(=O)NCCCN1CCOCC1 |  | < 3.30 | 4.00 |  |  |  |  |  |  |  |  | < 3.30 |  |
| C[C@@H](NC(=O)C(=O)Nc1c(C#N)cnn1-c1ccccc1)c1ccccc1 | 39% |  |  | 56% | 36% | 44% | 50% | 39% | 33% | 18.9 mg/kg | 0% |  | LD50 at 24 h [13]: > 300 mg/kg |
| C[C@H](NC(=O)C(=O)Nc1c(C#N)cnn1-c1ccccc1)c1ccccc1 | 49% |  |  | 37% | 32% | 38% | 39% | 41% | 35% | 22.4 mg/kg | 0% |  | LD50 at 24 h [13]: > 300 mg/kg |
| N#Cc1cnn(-c2ccccc2)c1NC(=O)C(=O)NCCc1ccccc1 |  |  |  |  |  |  |  |  |  |  |  | 5.00 |  |
| COC(=O)c1nc2c(cnn2-c2ccccc2)c(=O)[nH]1 |  | 4.00 | 4.70 |  |  |  |  |  |  |  |  | 4.40 | inhibition [14]: 16.4%; inhibition [15]: 14.2%; Activity (SH-SY5Y): inactive; Activity (SH-SY5Y (Homo sapiens)): Active |

Source: ChEMBL document CHEMBL1212828, “Synthesis and biological evaluation of novel pyrazole compounds” (Bioorg Med Chem, 2010)
